Data set [1] concerns Human immunodeficiency virus 1. Put plainly: Antiviral activity against HIV1 3B infected in human MT4 cells assessed as inhibition of virus-induced cytopathic effect after 5 days by MTT assay. Format: functional, organism-based. To be noted: Human immunodeficiency virus 1, 3B, MT4, 120 h. The method in brief:
(§1)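 MT-4 cells, resuspended at 6 × 10⁵ cells/ml, infected with HIV-1 IIIB or HIV-2 ROD at 100–300 CCID₅₀. Test compound stocks were made at 10× final concentration. Read after 5 days as MTT reduction to formazan, absorbance at 540 and 690 nm. Median OD of three wells. EC₅₀ is the concentration giving 50% protection against virus-induced cytopathic effect.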
(In general: Protection from cytopathic effect is a common read-out in antiviral testing.)

In data set [2] the test system is Human immunodeficiency virus 2. The experiment in a line: Antiviral activity against HIV2 ROD infected in human MT4 cells assessed as inhibition of virus-induced cytopathic effect after 5 days by MTT assay. Format: functional, organism-based. To be noted: Human immunodeficiency virus 2, ISOLATE ROD, MT4, 120 h. Put shortly: as §1
Data set [3] can be described thus: Cytotoxicity against mock-infected human MT4 cells after 5 days by MTT assay. Format: cell-based. The method in brief: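 Mock-infected MT-4 cells at 6 × 10⁵ cells/ml, with culture medium in place of virus, exposed to compound (stocks at 10× final concentration) for 5 days. Viability read by MTT, absorbance at 540 and 690 nm, median OD of three wells. CC₅₀ is the concentration reducing OD540 of the mock-infected control by 50%.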
A general note: Tetrazolium dyes change colour on reduction, which living cells bring about.

The nature of data set [4]: Selectivity index, ratio of CC50 for mock-infected human MT4 cells to EC50 for HIV1 3B infected in human MT4 cells. It is filed as toxicity, cell-based. To be noted: mock-infected (CC50) and HIV-1 3B infected (EC50). The method in brief: (§2)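 Selectivity index is CC₅₀/EC₅₀. Both values come from MTT assays run over 5 days in MT-4 cells, mock-infected or infected with HIV-1 IIIB or HIV-2 ROD at 100–300 CCID₅₀. Median OD of three wells.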

Data set [5] can be described thus: Selectivity index, ratio of CC50 for mock-infected human MT4 cells to EC50 for HIV2 ROD infected in human MT4 cells. It is filed as toxicity, cell-based. The conditions noted are these: read-out: Ratio CC50/EC50. Put shortly:
as §2

The target in data set [6] is Human immunodeficiency virus type 1 reverse transcriptase (Human immunodeficiency virus 1, UniProt Q72547). The experiment in a line: Inhibition of wild type HIV1 reverse transcriptase.
The target of data set [7] is Human immunodeficiency virus type 1 reverse transcriptase (Human immunodeficiency virus 1, UniProt Q72547, K103N/Y181C). Put plainly: Inhibition of HIV1 reverse transcriptase K103N/Y181C mutant.

A word on the EC50: it is the concentration giving half of the maximal effect. As a reminder, the CC50 is the concentration that lowers cell viability or growth by half. Read a high CC50 as better tolerance by the cells. In the case of `O=C(CSc1[se]nnc1-c1ccc(Cl)c(Cl)c1)Nc1cccnc1Cl`, the EC50 in data set [1] and in data set [2] was above 24.8 µM throughout. Besides, the midpoint of cytotoxicity in data set [3], the CC50 at 120 h, lay at 24.8 µM. Further, the selectivity ratio in data set [4] and in data set [5] was below 1 throughout.

In the case of `CC(=O)c1ccc(NC(=O)CSc2[se]nnc2-c2ccc(Cl)c(Cl)c2)c(Br)c1`, the results for the EC50 in data set [1] and in data set [2] were 2.45 µM and above 18.9 µM, respectively. In data set [3], this molecule showed a cytotoxic concentration (CC50) at 120 h of 18.9 µM. For the same molecule, the selectivity ratio in data set [4] is 8; in data set [5], below 1.

In the case of `Cc1cccc(NC(=O)CSc2[se]nnc2-c2ccc(Cl)c(Cl)c2)c1C`, the concentration for a half-maximal effect (EC50) in data set [1] and in data set [2] was above 12.8 µM in each case. The midpoint of cytotoxicity in data set [3], the CC50 at 120 h, lay at 12.8 µM. Besides, the selectivity ratio in data set [4] and in data set [5] was below 1 in each case.

In data set [6], `Cc1ccc(-n2c(C)nnc2SCC(=O)Nc2ccccc2)cc1` registered an EC50 of 2.05 µM.

Consider `Cc1ccc2sc(NC(=O)CSc3[se]nnc3-c3ccc(Cl)c(Cl)c3)nc2c1`, for which the EC50 in data set [1] and in data set [2] was above 10.2 µM each time. The molecule further came in with a cytotoxic concentration (CC50) at 120 h in data set [3] of 10.2 µM. Besides, the selectivity ratio in data set [4] and in data set [5] was below 1 in each case.

`O=C(CSc1[se]nnc1-c1ccc(Cl)c(Cl)c1)Nc1ccccc1`: the half-maximal effective concentration (EC50) is at least 6.07 µM in data set [1] and above 19 µM in data set [2]. In addition, the CC50 at 120 h in data set [3] is 19 µM. Moreover, the selectivity ratio in data set [4] is 63; in data set [5], below 1.

For `O=C(CSc1[se]nnc1-c1ccc(Cl)c(Cl)c1)Nc1ccc(Cl)cc1`, the results for the concentration giving a half-maximal response (EC50) in data set [1] and in data set [2] were 5.59 µM and above 16.8 µM, respectively. Also, half-maximal cytotoxicity in data set [3] (CC50 at 120 h) was put at 16.8 µM. Besides, the selectivity ratio is 3 in data set [4] and below 1 in data set [5].

As for `Cc1ccc(NC(=O)CSc2[se]nnc2-c2ccc(Cl)c(Cl)c2)c([N+](=O)[O-])c1`, the EC50 is 5.42 µM in data set [1] and above 26.3 µM in data set [2]. This molecule gave a half-maximal cytotoxic concentration (CC50) at 120 h in data set [3] of 26.3 µM. Moreover, the values for the selectivity ratio in data set [4] and in data set [5] were 5 and below 1, respectively.

Consider `O=C(CSc1[se]nnc1-c1ccc(Cl)c(Cl)c1)Nc1ccccc1Br`, for which the EC50 in data set [1] and in data set [2] was above 23.6 µM in each case. It took 23.6 µM to reach half-maximal cytotoxicity in data set [3] (CC50 at 120 h). For the same molecule, the selectivity ratio in data set [4] and in data set [5] was below 1 in each case.

Consider `O=C(CSc1[se]nnc1-c1ccc(Cl)c(Cl)c1)Nc1ccccc1F`, for which the EC50 in data set [1] and in data set [2] was above 26.9 µM throughout. Further, in data set [3], the CC50 at 120 h is 26.9 µM. Besides, the selectivity ratio in data set [4] and in data set [5] was below 1 throughout.

On to `COC(=O)c1ccsc1NC(=O)CSc1[se]nnc1-c1ccc(Cl)c(Cl)c1`, for which the concentration for a half-maximal effect (EC50) in data set [1] and in data set [2] was above 22 µM each time. This molecule also displayed a CC50 at 120 h in data set [3] of 22 µM. The selectivity ratio in data set [4] and in data set [5] was below 1 in each case.

Turning to `O=C(CSc1[se]nnc1-c1ccc(Cl)c(Cl)c1)Nc1ccccc1[N+](=O)[O-]`, the EC50 is at least 6.84 µM in data set [1] and above 26.6 µM in data set [2]. In data set [3], the CC50 at 120 h came to 26.6 µM. Besides, the selectivity ratio in data set [5] is below 1.

On to `Cc1ccc(NC(=O)CSc2nnc(C)n2-c2ccccc2)c(Br)c1`, for which the EC50 in data set [6] is 0.1 µM; in data set [7], 1.3 µM.

With `Cc1cccc(C)c1NC(=O)CSc1[se]nnc1-c1ccc(Cl)c(Cl)c1`, the concentration giving a half-maximal response (EC50) in data set [1] and in data set [2] was above 7 µM each time. This molecule also registered a half-maximal cytotoxic concentration (CC50) at 120 h in data set [3] of 7 µM. The selectivity ratio in data set [4] and in data set [5] was below 1 throughout.

In the case of `O=C(CSc1[se]nnc1-c1ccc(Cl)c(Cl)c1)Nc1ccccc1Cl`, the EC50 in data set [1] and in data set [2] was above 23.4 µM in each case. For the same molecule, the midpoint of cytotoxicity in data set [3], the CC50 at 120 h, lay at 23.4 µM. Besides, the selectivity ratio in data set [4] and in data set [5] was below 1 throughout.

Regarding `Cc1ccccc1NC(=O)CSc1[se]nnc1-c1ccc(Cl)c(Cl)c1`, the EC50 is 5.56 µM in data set [1] and above 22.3 µM in data set [2]. Also, in data set [3], it took 22.3 µM to reach half-maximal cytotoxicity (CC50 at 120 h). The selectivity ratio was 4 in data set [4] and below 1 in data set [5].

Regarding `Cc1ccc(NC(=O)CSc2[se]nnc2-c2ccc(Cl)c(Cl)c2)c(Br)c1`, the EC50 in data set [1] was at least 8.71 µM; in data set [2], above 22.9 µM. In addition, it took 22.9 µM to reach half-maximal cytotoxicity in data set [3] (CC50 at 120 h). The selectivity ratio in data set [5] is below 1.

On to `O=C(CSc1[se]nnc1-c1ccc(Cl)c(Cl)c1)Nc1ccccn1`, for which the 50% effective concentration (EC50) in data set [1] and in data set [2] was above 31.4 µM in each case. In data set [3], the half-maximal cytotoxic concentration (CC50) at 120 h is 31.4 µM. Moreover, the selectivity ratio in data set [4] and in data set [5] was below 1 throughout.

A word on the IC50: it is the midpoint of a concentration-inhibition curve. `Cc1cc(C)c(-n2nnnc2SCC(=O)Nc2ccccc2Cl)c(C)c1` registered a half-inhibitory concentration (IC50) in data set [6] of 0.005 µM.

As to `Cc1ccc(NC(=O)CSc2[se]nnc2-c2ccc(Cl)c(Cl)c2)cc1`, the EC50 in data set [1] was 6.65 µM; in data set [2], above 13.3 µM. The molecule further yielded a cytotoxic concentration (CC50) at 120 h in data set [3] of 13.3 µM. Moreover, the selectivity ratio in data set [4] was 2; in data set [5], below 1.

As for `O=C(CSc1[se]nnc1-c1ccc(Cl)c(Cl)c1)Nc1nccs1`, the EC50 in data set [1] and in data set [2] was above 8.68 µM throughout. Also, the 50% cytotoxic concentration (CC50) at 120 h in data set [3] is 8.68 µM. In addition, the selectivity ratio in data set [4] and in data set [5] was below 1 throughout.

The values above are taken from ChEMBL document CHEMBL1152518, “1,2,3-Selenadiazole thioacetanilides: synthesis and anti-HIV activity evaluation” (Bioorg Med Chem, 2009).
